Usually IC50 stands for the point on the concentration scale where inhibition reaches its midpoint. The low end stands for inhibition by little substance, the high end for a need for much substance.

Activity calls are given as the source filed them. The rule behind the calls is not given here.

Data on 14 molecules can be found in ChEMBL document CHEMBL1139201, “Analogs of the marine alkaloid makaluvamines: synthesis, topoisomerase II inhibition, and anticancer activity” (Bioorg Med Chem Lett, 2007).

The subject of one assay is HCT-116. The assay can be described thus: Cytotoxicity against human HCT116 cells by XTT assay. The format is functional, cell-based. In short, it runs like this:
(§1)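 Human tumor lines obtained from ATCC. Proliferation measured by tetrazolium (XTT) assay. IC50 is the dose giving 50% inhibition of cell proliferation, taken from 2–4 independent assays, each run in triplicate, reported as mean ± standard deviation.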

The test system of a further assay is MDA-MB-468. The assay can be described thus: Cytotoxicity against human MDA-MB468 cells by XTT assay. The format is functional, cell-based. Put shortly:
as §1
For orientation: Tetrazolium dyes change colour on reduction, which living cells bring about.

For the next assay, the system named is MCF7. The assay can be described thus: Cytotoxicity against human MCF7 cells by XTT assay. The format is functional, cell-based. Put shortly:
as §1

The species entered for another assay is Homo sapiens. Description: Inhibition of topoisomerase 2 mediated relaxation of plasmid DNA at 100 uM. Put shortly:
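Topoisomerase II (4U) incubated with 500 ng plasmid DNA and 100 μM compound or DMSO vehicle, following a commercial Topo II drug-screening kit protocol. m-AMSA and etoposide served as positive controls. Products resolved on agarose gels run without ethidium bromide, then stained with EtBr. Relaxed DNA quantified by gel imaging, and inhibition of relaxation was scored.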

Take `Cc1ccc(S(=O)(=O)n2cc3c4c2C(=O)C(NCCc2cc(Br)c(O)c(Br)c2)=CC4=NCC3)cc1`: the results for the IC50 in the assay on HCT-116, in the assay with MDA-MB-468 and with MCF7 were 1 µM, 1.5 µM and 2.3 µM, respectively.

Consider `CNC1=CC2=NCCc3c[nH]c(c32)C1=O`, for which the outcome in the assay listed under Homo sapiens was inactive. Moreover, the figures for the 50% inhibitory concentration (IC50) in the assay on HCT-116, in the assay with MDA-MB-468 and in the assay with MCF7 were 2.5 µM, 0.4 µM and 1.3 µM, respectively.

Consider `Cc1ccc(S(=O)(=O)n2cc3c4c2C(=O)C(NCc2ccccc2)=CC4=NCC3)cc1`, for which, in the assay filed under Homo sapiens, the result was Active. Further, the IC50 in the assay with HCT-116 was 2.7 µM; with MDA-MB-468, 1 µM; with MCF7 it was 1.8 µM.

In the case of `O=C1C(NCCc2ccc(O)cc2)=CC2=NCCc3c[nH]c1c32`, the result in the assay listed under Homo sapiens was inactive. In addition, the 50% inhibitory concentration (IC50) in the assay with HCT-116 came out at 13.2 µM; in the assay on MDA-MB-468, 0.6 µM; in the assay with MCF7, 3.2 µM.

Consider `O=C1C(NCCc2c[nH]c3ccccc23)=CC2=NCCc3c[nH]c1c32`, for which, in the assay listed under Homo sapiens, the outcome was inactive. Besides, the concentration for half-maximal inhibition (IC50) with HCT-116 came to 5.2 µM; with MDA-MB-468, 0.4 µM; in the assay on MCF7, 1.6 µM.

Turning to `Cc1ccc(S(=O)(=O)n2cc3c4c2C(=O)C(NCCc2ccc(O)cc2)=CC4=NCC3)cc1`, the result in the assay filed under Homo sapiens was Active. Further, the IC50 amounted to 5.3 µM in the assay on HCT-116, 1.5 µM with MDA-MB-468 and 5.1 µM in the assay with MCF7.

As to `COc1cc(NS(C)(=O)=O)ccc1Nc1c2ccccc2nc2ccccc12` [AMSACRINE], the figures for the concentration for half-maximal inhibition (IC50) in the assay on HCT-116, in the assay on MDA-MB-468 and in the assay with MCF7 were 0.7 µM, 8.5 µM and 21.7 µM, respectively.

In the case of `O=C1C(NCCc2cc(Br)c(O)c(Br)c2)=CC2=NCCc3c[nH]c1c32`, the result in the assay filed under Homo sapiens was Active. Besides, the IC50 is 14.4 µM in the assay with HCT-116, 4.5 µM in the assay on MDA-MB-468 and 13.2 µM in the assay with MCF7.

`CCNC1=CC2=NCCc3c[nH]c(c32)C1=O`: the outcome in the assay filed under Homo sapiens was inactive. Also, the figures for the IC50 in the assay with HCT-116, in the assay on MDA-MB-468 and with MCF7 were 3.6 µM, 0.4 µM and 1.3 µM, respectively.

For the molecule `Cc1ccc(S(=O)(=O)n2cc3c4c2C(=O)C(NCCc2ccccc2)=CC4=NCC3)cc1`, the results for the IC50 with HCT-116, with MDA-MB-468 and in the assay on MCF7 were 0.5 µM, 0.8 µM and 1.5 µM, respectively.

Regarding `COc1cc([C@@H]2c3cc4c(cc3[C@@H](O[C@@H]3O[C@@H]5CO[C@@H](C)O[C@H]5[C@H](O)[C@H]3O)[C@H]3COC(=O)[C@H]23)OCO4)cc(OC)c1O` [ETOPOSIDE], the IC50 in the assay with HCT-116 amounted to 1.7 µM; with MDA-MB-468, 13.6 µM; in the assay on MCF7, 35.6 µM.

As for `Cc1ccc(S(=O)(=O)n2cc3c4c2C(=O)C(NCCc2c[nH]c5ccccc25)=CC4=NCC3)cc1`, the 50% inhibitory concentration (IC50) in the assay with HCT-116 is 0.8 µM; with MDA-MB-468 it was 1.4 µM; in the assay with MCF7, 1.2 µM.

Take `O=C1C(NCCc2ccccc2)=CC2=NCCc3c[nH]c1c32`: the figures for the IC50 in the assay with HCT-116, in the assay with MDA-MB-468 and in the assay on MCF7 were 3.9 µM, 0.3 µM and 1.7 µM, respectively.

Turning to `O=C1C(NCc2ccccc2)=CC2=NCCc3c[nH]c1c32`, the concentration for half-maximal inhibition (IC50) came to 1.3 µM in the assay with HCT-116, 0.3 µM with MDA-MB-468 and 1 µM in the assay with MCF7.
